Source: ChEMBL document CHEMBL5214961, “Novel Allosteric Inhibitor-Derived AKT Proteolysis Targeting Chimeras (PROTACs) Enable Potent and Selective AKT Degradation in KRAS/BRAF Mutant Cells” (J Med Chem, 2022)
Active and inactive are the calls of the source. No cut-off for these calls is given here.

What was measured:
[1] = Cmax in Swiss albino mouse at 75 mg/kg, ip administered as single dose and measured for 12 hrs by LC-MS/MS analysis; format: ADME, organism-based; design: dose 75 mg/kg, time 12 hrs, route ip; details: in vivo
In short: (§1)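 Single IP dose of 75 mg/kg to male Swiss albino mice (six dosed); compound as HCl salt in 5% v/v NMP, 5% v/v Solutol HS-15, 90% v/v normal saline. About 60 μL plasma taken from three mice at 0.5, 1, 2, 4, 8 and 12 h; LC-MS/MS quantitation (LLOQ 1.02 ng/mL); values are means of 3 mice.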

PC-3 = test: Inhibition of colony formation in human PC-3 cells at 0.1 to 10 uM incubated for 2 weeks with media replacement for every 2 days by crystal violet staining based analysis; format: functional, cell-based; details: dose 0.1-10 µM
In short: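 PC3 cells kept 14 days with compound; compound-containing medium replenished every two days. Viable cells stained with 0.5% crystal violet.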

[2] = biological target: T1, RAC-alpha serine/threonine-protein kinase (Homo sapiens, UniProt P31749); test: Induction of AKT degradation in MS21-resistant human HT-29 cells harboring BRAF/PI3KA mutant assessed as reduction in total AKT level at 1 uM incubated for 24 hrs by Western blot analysis; format: cell-based
In short: (§2)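 Cells grown in DMEM with 10% FBS at 37 °C, 5% CO2, then exposed to compound at 1 μM for 24 h. Lysates made in 2X urea/SDS sample buffer, run on 4–12% Bis-Tris gels, transferred to PVDF, probed for total AKT overnight at 4 °C; HRP/chemiluminescence detection with β-actin as loading control.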
Target sequence in this assay (P31749 whole entry): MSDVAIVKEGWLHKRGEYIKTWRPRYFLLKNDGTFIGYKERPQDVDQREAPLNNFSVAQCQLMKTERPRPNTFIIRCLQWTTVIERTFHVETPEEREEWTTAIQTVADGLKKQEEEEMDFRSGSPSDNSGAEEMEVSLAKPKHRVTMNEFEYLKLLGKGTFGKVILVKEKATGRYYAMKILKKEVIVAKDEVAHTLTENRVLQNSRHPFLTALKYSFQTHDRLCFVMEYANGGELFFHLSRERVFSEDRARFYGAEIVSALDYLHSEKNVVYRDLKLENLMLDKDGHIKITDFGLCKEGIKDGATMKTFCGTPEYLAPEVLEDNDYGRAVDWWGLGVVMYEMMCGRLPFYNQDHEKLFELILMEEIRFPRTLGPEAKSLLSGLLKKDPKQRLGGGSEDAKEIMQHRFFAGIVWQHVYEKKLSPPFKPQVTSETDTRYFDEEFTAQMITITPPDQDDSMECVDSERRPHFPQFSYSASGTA

[3] = biological target: T1, RAC-alpha serine/threonine-protein kinase; test: Induction of AKT degradation in MS-21 resistant human MIA PaCa-2 cells harboring KRAS-mutant assessed as reduction in total Akt level at 1 uM incubated for 24 hrs by Western blot analysis; format: cell-based
Target sequence in this assay (P31749 whole entry): as above

[4] = biological target: T1, RAC-alpha serine/threonine-protein kinase; test: Induction of AKT1 degradation in human SW620 cells at 0.01 to 10 uM incubated for 24 hrs by Western blot analysis; format: cell-based; details: dose 0.01-10 µM
Target sequence in this assay (P31749 whole entry): as above

[5] = biological target: RAC-gamma serine/threonine-protein kinase (Homo sapiens, UniProt Q9Y243); test: Inhibition of AKT3 (unknown origin) preincubated for 20 mins followed by [33P]-ATP addition measured after 120 mins by hotspot kinase assay
Chain of RAC-gamma serine/threonine-protein kinase (Q9Y243 whole entry): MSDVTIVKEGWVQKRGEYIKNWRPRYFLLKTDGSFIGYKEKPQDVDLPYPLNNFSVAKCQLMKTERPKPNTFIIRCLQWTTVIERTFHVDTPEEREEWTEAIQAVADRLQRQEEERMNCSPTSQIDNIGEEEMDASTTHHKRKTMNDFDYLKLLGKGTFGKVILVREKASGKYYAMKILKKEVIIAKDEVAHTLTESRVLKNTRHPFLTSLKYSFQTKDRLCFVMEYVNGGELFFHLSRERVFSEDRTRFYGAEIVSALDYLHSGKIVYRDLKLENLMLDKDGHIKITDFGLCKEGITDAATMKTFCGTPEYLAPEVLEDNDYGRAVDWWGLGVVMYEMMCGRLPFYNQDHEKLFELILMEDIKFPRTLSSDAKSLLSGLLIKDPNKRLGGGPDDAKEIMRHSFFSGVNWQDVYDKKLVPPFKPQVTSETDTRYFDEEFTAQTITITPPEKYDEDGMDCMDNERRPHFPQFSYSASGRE

[6] = Plasma concentration in Swiss albino mouse at 75 mg/kg, ip administered as single dose and measured for 12 hrs by LC-MS/MS analysis; format: ADME, organism-based; in short: as §1
SW-620 [7] = test: Antiproliferative activity against human SW620 cells harboring KRAS mutant assessed as inhibition of cell growth incubated for 5 days by IncuCyte live-cell imaging analysis; format: functional, cell-based; details: SW-620, 120 h, time 5 day
[8] = biological target: T1, RAC-alpha serine/threonine-protein kinase; test: Induction of AKT degradation in MS21-resistant human PANC-1 cells harboring […] mutant assessed as reduction in total AKT level incubated for 24 hrs by Western blot analysis; format: cell-based; details: dose 0.01-10 µM, DDE = dose-dependent effect
In short: (§3)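 Dose-response in DMEM/10% FBS culture: compound at the indicated concentrations, up to 10 μM, for 24 h. Total AKT read by western blot of urea/SDS lysates with β-actin loading control; in SW620 a DC50 was fitted from the concentration-response blot data.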
Target sequence in this assay (P31749 whole entry): as the sequence (P31749 whole entry) above

[9] = biological target: T1, RAC-alpha serine/threonine-protein kinase; test: Induction of AKT degradation in MS21-resistant human SW620 cells harboring KRAS/BRAF mutant assessed as reduction in total AKT level at 1 uM measured after 12 hrs by Western blot analysis relative to control; format: cell-based; design: scale not given: the % may be the effect or the level left
In short: (§4)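 SW620 time course: cells given 1 μM compound, with lysates harvested at several time points up to 24 h. Total AKT probed by western blot with β-actin as loading control.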
Target sequence in this assay (P31749 whole entry): as above

[10] = biological target: T1, RAC-alpha serine/threonine-protein kinase; test: Induction of AKT degradation in MS21-resistant human SW620 cells harboring KRAS/BRAF mutant assessed as reduction in total AKT level at 100 nM incubated for 24 hrs by Western blot analysis relative to control; format: cell-based; design: scale not given: the % may be the effect or the level left; in short: as §3
Target sequence in this assay (P31749 whole entry): as above

[11] = biological target: T1, RAC-alpha serine/threonine-protein kinase; test: Induction of AKT degradation in MS21-resistant human SW620 cells harboring KRAS/BRAF mutant assessed as reduction in total AKT level incubated for 24 hrs by Western blot analysis; format: cell-based; in short: as §3
Target sequence in this assay (P31749 whole entry, looked up, change not shown): as the sequence (P31749 whole entry) above

[12] = Toxicity in Swiss albino mouse assessed as clinical signs at 75 mg/kg, ip administered as single dose and measured for 12 hrs; format: organism-based; details: in vivo
In short: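 Male Swiss albino mice given a single 75 mg/kg IP dose in 5% NMP/5% Solutol HS-15/90% saline; watched for clinical signs across a 12 h pharmacokinetic sampling period.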

[13] = biological target: T1, RAC-alpha serine/threonine-protein kinase; test: Induction of AKT degradation in human SW620 cells assessed as reduction in total AKT level at 1 uM measured after 18 hrs by TMT-MS analysis; format: cell-based
In short: (§5)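 SW620 cells treated at 1 μM for 18 h, two biological replicates per condition. Lysates in 8 M urea were reduced with DTT, alkylated with iodoacetamide, digested with trypsin, labeled with TMT, split into 22 fractions and analyzed by nanoLC-MS/MS on a Q-Exactive HF-X. Output is log2 fold change against p value.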

SW-620 [14] = test: Induction of apoptosis in human SW620 cells harboring KRAS mutant assessed as cell death at 5 uM measured upto 72 hrs; format: functional, cell-based
In short: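 SW620 cells given 5 μM compound or DMSO; percent cell death followed with DRAQ7 at 0, 24, 36, 48 and 72 h. Standard errors taken from three independent experiments.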

[15] = biological target: T2, RAC-beta serine/threonine-protein kinase (Homo sapiens, UniProt P31751); test: Induction of AKT2 degradation in human SW620 cells assessed as reduction in total AKT level at 1 uM measured after 18 hrs by TMT-MS analysis; format: cell-based; in short: as §5
T2 sequence (P31751 whole entry): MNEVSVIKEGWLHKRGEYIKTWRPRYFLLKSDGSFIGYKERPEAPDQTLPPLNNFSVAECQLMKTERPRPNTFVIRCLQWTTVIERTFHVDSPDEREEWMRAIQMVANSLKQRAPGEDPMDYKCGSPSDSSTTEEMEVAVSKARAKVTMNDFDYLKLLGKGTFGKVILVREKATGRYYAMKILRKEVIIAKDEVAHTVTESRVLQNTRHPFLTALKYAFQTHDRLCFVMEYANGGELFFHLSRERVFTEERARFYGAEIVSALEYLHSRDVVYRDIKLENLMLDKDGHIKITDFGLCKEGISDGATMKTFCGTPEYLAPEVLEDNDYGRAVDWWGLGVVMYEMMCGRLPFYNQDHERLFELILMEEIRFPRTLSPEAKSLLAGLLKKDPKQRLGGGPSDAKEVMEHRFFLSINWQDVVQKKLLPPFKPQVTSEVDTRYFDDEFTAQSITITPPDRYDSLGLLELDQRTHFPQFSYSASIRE

[16] = biological target: T1, RAC-alpha serine/threonine-protein kinase; test: Induction of AKT degradation in MS21-resistant human SW620 cells harboring KRAS/BRAF mutant assessed as reduction in total AKT level at 1 uM by Western blot analysis; format: cell-based; details: time 1-24 hrs, TDE = time-dependent effect; in short: as §4
[17] = biological target: T2, RAC-beta serine/threonine-protein kinase; test: Inhibition of AKT2 (unknown origin) preincubated for 20 mins followed by [33P]-ATP addition measured after 120 mins by hotspot kinase assay
[18] = biological target: T1, RAC-alpha serine/threonine-protein kinase; test: Induction of AKT degradation in MS21-resistant human COLO 205 cells harboring BRAF mutant assessed as reduction in total AKT level at 1 uM incubated for 24 hrs by Western blot analysis; format: cell-based; in short: as §2
[19] = biological target: T2, RAC-beta serine/threonine-protein kinase; test: Induction of AKT2 degradation in human SW620 cells at 0.01 to 10 uM incubated for 24 hrs by Western blot analysis; format: cell-based; details: dose 0.01-10 µM
[20] = Tmax in Swiss albino mouse at 75 mg/kg, ip administered as single dose and measured for 12 hrs by LC-MS/MS analysis; format: ADME, organism-based; details: in vivo; in short: as §1
[21] = biological target: Proline-rich AKT1 substrate 1 (Homo sapiens) (UniProt Q96B36); test: Inhibition of PRAS40 phosphorylation in human SW620 cells at 1 uM measured after 18 hrs by TMT-MS analysis; format: cell-based
[22] = biological target: T1, RAC-alpha serine/threonine-protein kinase; test: Induction of AKT degradation in MS21-resistant human PANC-1 cells harboring […] mutant assessed as reduction in total AKT level at 1 uM incubated for 24 hrs by Western blot analysis; format: cell-based; in short: as §2
[23] = biological target: T1, RAC-alpha serine/threonine-protein kinase; test: Induction of AKT degradation in MS-21 resistant human SW620 cells harboring KRAS-mutant assessed as reduction in total Akt level at 1 uM incubated for 24 hrs by Western blot analysis; format: cell-based; in short: as §2
[24] = biological target: T1, RAC-alpha serine/threonine-protein kinase; test: Induction of AKT degradation in MS21-resistant human SK-MEL-239 cells harboring BRAF mutant assessed as reduction in total AKT level at 1 uM incubated for 24 hrs by Western blot analysis; format: cell-based; in short: as §2
[25] = biological target: T1, RAC-alpha serine/threonine-protein kinase; test: Induction of AKT degradation in MS21-resistant human PANC-1 cells harboring […] mutant assessed as reduction in total AKT level at 100 nM incubated for 24 hrs by Western blot analysis relative to control; format: cell-based; design: scale not given: the % may be the effect or the level left; in short: as §3
[26] = biological target: T1, RAC-alpha serine/threonine-protein kinase; test: Inhibition of AKT1 (unknown origin) preincubated for 20 mins followed by [33P]-ATP addition measured after 120 mins by hotspot kinase assay

Cmax [1]: 1000 nM
Activity [2]: Active
Activity [3]: Active
Activity [4]: Active
IC50 [5]: 0.544 µM
concentration at 12 h [6]: > 100 nM
GI50 (SW-620 [7]): 3.1 µM
Activity [8]: Dde
Activity [9]: 100%
Activity [10]: 100%
EC50 [11]: 0.023 µM
Activity [13]: Active
Activity [15]: Active
Activity [16]: Tde
IC50 [17]: 0.09 µM
Activity [18]: Active
Activity [19]: Active
Tmax [20]: 30 min
inhibition [21]: Active
Activity [22]: Active
Activity [23]: Active
Activity [24]: Active
Activity [25]: 100%
IC50 [26]: 0.798 µM
Structure (SMILES): Cc1ncsc1-c1ccc([C@H](C)NC(=O)[C@@H]2C[C@@H](O)CN2C(=O)[C@@H](NC(=O)CCCCCCCCCCNC(=O)CCc2cccc(-c3ccc4nc(-c5cccnc5N)n(-c5ccc(C6(N)CCC6)cc5)c4n3)c2)C(C)(C)C)cc1
inhibition (PC-3): Active
Activity [12]: Non-Toxic
Activity (SW-620 [14]): Active
